Laboratory results as given in ChEMBL document CHEMBL3739274, “Highly functionalized tetrahydropyridines are cytotoxic and selective inhibitors of human puromycin sensitive aminopeptidase” (Eur J Med Chem, 2015).

Tests used:
[1] = Inhibition of Plasmodium falciparum aminopeptidase-N using Leu-pNA as substrate after 30 mins
Method in brief: (§1)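 Enzyme was preincubated with compound in triplicate for 30 min at 37 °C in 10 mM Tris pH 7.5, 100 mM NaCl. Leu-pNA was then added and the immediate absorbance rise followed at 405 nm. IC₅₀ was computed from the concentration series.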

[2] = Inhibition of Escherichia coli aminopeptidase-N using Leu-pNA as substrate after 30 mins; method in brief: as §1
[3] = molecular target: T1, Aminopeptidase N (Sus scrofa, UniProt P15145); assay: Inhibition of porcine aminopeptidase-N using Leu-pNA as substrate after 30 mins
T1 sequence (P15145 whole entry): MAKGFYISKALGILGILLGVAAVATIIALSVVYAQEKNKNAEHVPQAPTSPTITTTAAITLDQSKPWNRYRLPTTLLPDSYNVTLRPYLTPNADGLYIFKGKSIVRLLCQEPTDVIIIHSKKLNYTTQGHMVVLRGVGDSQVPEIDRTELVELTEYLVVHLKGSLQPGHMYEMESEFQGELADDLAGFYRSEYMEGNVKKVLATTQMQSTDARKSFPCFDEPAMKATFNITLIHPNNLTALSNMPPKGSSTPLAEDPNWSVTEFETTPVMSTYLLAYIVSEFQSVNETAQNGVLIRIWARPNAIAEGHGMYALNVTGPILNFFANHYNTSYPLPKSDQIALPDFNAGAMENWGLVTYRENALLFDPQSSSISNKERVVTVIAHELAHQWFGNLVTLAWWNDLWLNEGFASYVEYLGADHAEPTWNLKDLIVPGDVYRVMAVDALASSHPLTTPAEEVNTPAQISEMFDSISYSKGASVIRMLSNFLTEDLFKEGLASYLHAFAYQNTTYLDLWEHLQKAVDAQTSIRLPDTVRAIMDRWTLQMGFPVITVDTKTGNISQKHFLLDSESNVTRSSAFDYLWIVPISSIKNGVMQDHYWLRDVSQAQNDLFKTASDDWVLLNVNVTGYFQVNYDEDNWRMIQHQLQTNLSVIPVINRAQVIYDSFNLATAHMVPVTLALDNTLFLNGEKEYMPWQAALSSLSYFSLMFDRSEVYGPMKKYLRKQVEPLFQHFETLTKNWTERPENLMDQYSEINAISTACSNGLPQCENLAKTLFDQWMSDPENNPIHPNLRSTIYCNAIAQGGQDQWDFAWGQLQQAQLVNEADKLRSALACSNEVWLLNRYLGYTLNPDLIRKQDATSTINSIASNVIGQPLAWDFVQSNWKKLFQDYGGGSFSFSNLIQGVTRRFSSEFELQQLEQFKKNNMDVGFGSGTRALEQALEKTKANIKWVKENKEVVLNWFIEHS
Method in brief: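 Commercial porcine enzyme was preincubated with compound in triplicate for 30 min at 37 °C. Substrate was then added and the immediate absorbance rise at 405 nm recorded. IC₅₀ was computed from the concentration series.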

[4] = tested on: A549; assay: Cytotoxicity against human A549 cells after 48 hrs by MTT assay; assay type: functional; settings: A549, 48 h
Method in brief: (§2)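 Cell lines were grown in modified Eagle's medium with 10% FBS. Cells were seeded at 10,000 per well and left 24 h to attach in humid 5% CO₂. Viability was measured by MTT, with formazan dissolved in DMSO and absorbance read at 562 nm. Results are % cytotoxicity/viability, triplicates.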

[5] = tested on: HeLa; assay: Cytotoxicity against human HeLa cells after 48 hrs by MTT assay; assay type: functional; method in brief: as §2
[6] = tested on: HepG2; assay: Cytotoxicity against human HepG2 cells after 48 hrs by MTT assay; assay type: functional; settings: HepG2, 48 h; method in brief: as §2
[7] = molecular target: Puromycin-sensitive aminopeptidase (Homo sapiens, UniProt P55786); assay: Inhibition of recombinant human puromycin sensitive aminopeptidase using Leu-pNA as substrate after 30 mins
Puromycin-sensitive aminopeptidase, sequence (P55786 whole entry): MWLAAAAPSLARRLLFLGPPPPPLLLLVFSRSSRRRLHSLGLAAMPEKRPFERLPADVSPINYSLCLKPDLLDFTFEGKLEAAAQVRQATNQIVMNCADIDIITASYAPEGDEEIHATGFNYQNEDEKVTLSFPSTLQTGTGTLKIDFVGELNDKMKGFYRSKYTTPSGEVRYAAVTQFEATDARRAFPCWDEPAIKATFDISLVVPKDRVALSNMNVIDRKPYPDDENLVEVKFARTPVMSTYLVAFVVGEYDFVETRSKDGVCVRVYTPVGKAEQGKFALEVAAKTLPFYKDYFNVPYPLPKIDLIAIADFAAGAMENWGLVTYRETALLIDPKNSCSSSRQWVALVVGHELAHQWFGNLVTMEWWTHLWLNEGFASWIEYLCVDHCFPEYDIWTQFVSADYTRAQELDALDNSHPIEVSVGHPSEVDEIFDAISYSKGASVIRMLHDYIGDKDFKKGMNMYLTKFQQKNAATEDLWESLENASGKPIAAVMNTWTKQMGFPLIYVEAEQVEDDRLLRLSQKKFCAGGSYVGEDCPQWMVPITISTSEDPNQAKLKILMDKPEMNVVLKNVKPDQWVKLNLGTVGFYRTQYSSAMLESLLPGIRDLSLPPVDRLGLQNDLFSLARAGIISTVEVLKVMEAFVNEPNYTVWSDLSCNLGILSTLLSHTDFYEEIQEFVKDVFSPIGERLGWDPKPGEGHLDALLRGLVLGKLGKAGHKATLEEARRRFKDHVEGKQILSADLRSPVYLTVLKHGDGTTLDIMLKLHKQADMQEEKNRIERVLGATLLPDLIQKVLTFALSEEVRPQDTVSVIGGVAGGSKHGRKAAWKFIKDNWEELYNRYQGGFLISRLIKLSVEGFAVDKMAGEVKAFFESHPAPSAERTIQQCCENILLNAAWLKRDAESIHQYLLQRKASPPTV

| IC50 [1] [µM] | IC50 [2] [µM] | IC50 [3] [µM] | IC50 [7] [µM] | Structure (SMILES) | GI50 [4] [µM] | GI50 [5] [µM] | GI50 [6] [µM] |
| --- | --- | --- | --- | --- | --- | --- | --- |
| > 100 | > 100 | > 100 |  | OC1=CC(c2ccccn2)N(c2ccccc2)C(c2ccccn2)C1 (stereo not given) |  |  |  |
|  |  |  |  | CCOC(=O)C1=C(Nc2ccccc2)CC(c2ccc(Br)cc2)N(c2ccccc2)C1c1ccc([N+](=O)[O-])cc1 (stereo not given) | > 100 | 10.6 | > 100 |
| > 100 | > 100 | > 100 |  | COC(=O)C1=C(Nc2ccccc2)CC(c2ccc([N+](=O)[O-])cc2)N(c2ccccc2)C1c1ccc([N+](=O)[O-])cc1 (stereo not given) |  |  |  |
| > 100 | > 100 | > 100 |  | CCOC(=O)C1=C(Nc2ccccc2)CC(c2cc(OC)c(OC)c(OC)c2)N(c2ccccc2)C1c1cccnc1 (stereo not given) |  |  |  |
| > 100 | > 100 | > 100 |  | CCOC(=O)C1C(=O)CC(c2cccnc2)N(c2ccccc2)C1c1cccnc1 (stereo not given) | > 100 | 9.32 | 11.2 |
| > 100 | > 100 | > 100 |  | CCOC(=O)C1C(=O)CC(c2ccccn2)N(c2ccccc2)C1c1ccccn1 (stereo not given) |  |  |  |
|  |  |  |  | CCOC(=O)C1=C(Nc2ccc(C)cc2)CC(c2ccc(F)cc2)N(c2ccc(C)cc2)C1c1ccc(F)cc1 (stereo not given) | > 100 | > 100 | 14.9 |
| > 100 | > 100 | > 100 |  | CCOC(=O)C1=C(Nc2ccccc2)CC(c2ccc(Br)cc2)N(c2ccccc2)C1c1cccs1 (stereo not given) |  |  |  |
| > 100 | > 100 | > 100 |  | CCOC(=O)C1=C(Nc2ccccc2)CC(c2ccc(Cl)cc2)N(c2ccccc2)C1c1cccnc1 (stereo not given) | > 100 | 9.95 | 11.9 |
| > 100 | > 100 | > 100 |  | CCOC(=O)C1=C(Nc2ccc(C)cc2)CC(c2ccccc2)N(c2ccc(C)cc2)C1c1ccccn1 (stereo not given) | > 100 | 90.7 | > 100 |
| > 100 | > 100 | > 100 |  | CCOC(=O)C1=C(Nc2ccccc2)CC(c2ccccn2)N(c2ccccc2)C1c1ccccn1 (stereo not given) |  |  |  |
| > 100 | > 100 | > 100 |  | CCOC(=O)C1=C(Nc2ccccc2)CC(c2ccc(C#N)cc2)N(c2ccccc2)C1c1cccnc1 (stereo not given) | > 100 | > 100 | 13.7 |
| > 100 | > 100 | > 100 |  | CCOC(=O)C1=C(Nc2ccccc2)CC(c2ccc(C#N)cc2)N(c2ccccc2)C1c1ccccn1 (stereo not given) |  |  |  |
| > 100 | > 100 | > 100 |  | OC1=CC(c2cccnc2)N(c2ccccc2)C(c2cccnc2)C1 (stereo not given) |  |  |  |
|  |  |  |  | CCOC(=O)C1=C(Nc2ccccc2)CC(c2ccc(F)cc2)N(c2ccccc2)C1c1ccc([N+](=O)[O-])cc1 (stereo not given) | > 100 | 88.2 | > 100 |
| > 100 | > 100 | > 100 |  | CCOC(=O)C1=C(Nc2ccccc2)CC(c2cccnc2)N(c2ccccc2)C1c1cccnc1 (stereo not given) | > 100 | 87.9 | 81.5 |
|  |  |  |  | COc1cccc2c1C(=O)c1c(O)c3c(c(O)c1C2=O)C[C@@](O)(C(=O)CO)C[C@@H]3O[C@H]1C[C@H](N)[C@H](O)[C@H](C)O1 [DOXORUBICIN] | 8.14 | 7.51 | 4.45 |
| > 100 | > 100 | > 100 | 2.45 | COc1ccc(C[C@H](N)C(=O)N[C@H]2[C@@H](O)[C@H](n3cnc4c(N(C)C)ncnc43)O[C@@H]2CO)cc1 [PUROMYCIN] |  |  |  |
